PRMT1 inh = PRMT1 (human) inhibition, primary screen | Q99873 | inhibition, % at 2.79 µM | recombinant PRMT1, activity-based probe fluorescence polarization | 370,000 tested, 1.3% active | AID 652257;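 active = inhibition above about 21% made by adding two undisclosed values, limit read from the data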
SIAE primary = inhibitors of human sialic acid acetylesterase SIAE; Q9HAT2; SIAE FP-Rh probe binding, fluorescence polarization; inhibition, % at 9.66 µM; 370,000 tested, 0.69% active;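 active = inhibition above a cutoff: mean of compounds within the control limits plus 3 SD of those, cut at about 17% in these data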;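 note: 0% = plate median of compound wells and 100% = probe without SIAE protein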
ABHD4 inh = inhibits mouse alpha/beta hydrolase domain 4; purified mABHD4, FP-Rh probe fluorescence polarization; inhibition, % at 8.92 µM; 370,000 tested, 0.54% active; AID 720543;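 active = inhibition exceeding the mean over every tested compound plus 3 SD, cut at about 30% in these data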;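 note: 0% = plate median of compound wells and 100% = S159A mutant with DMSO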
Target sequence (Q8VD66 whole entry, looked up, the tested form may be a part): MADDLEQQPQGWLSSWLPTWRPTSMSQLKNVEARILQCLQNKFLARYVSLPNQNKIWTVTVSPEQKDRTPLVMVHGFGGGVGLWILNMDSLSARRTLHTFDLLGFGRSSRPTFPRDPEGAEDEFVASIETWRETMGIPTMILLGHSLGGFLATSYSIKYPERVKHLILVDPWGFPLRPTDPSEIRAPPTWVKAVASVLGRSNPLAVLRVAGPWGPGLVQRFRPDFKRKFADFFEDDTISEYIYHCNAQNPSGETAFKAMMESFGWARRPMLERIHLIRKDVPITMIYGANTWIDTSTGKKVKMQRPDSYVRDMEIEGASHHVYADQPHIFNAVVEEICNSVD
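Assay system: mABHD4 protein; medium: HEPES pH 7.0, NaCl, Pluronic buffer; dosing: 8.92 µM, single dose; schedule: 45 min + 60 min at 25 °C; signal: FP readout, ex 525 nm / em 598 nm; read-out: normalized percent inhibition of probe labeling; repeats: single replicate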
TCR-CD3 inh = inhibitors of human TCR-CD3 interaction; TAMRA-labeled TCR probe fluorescence, biochemical; inhibition, % at 9.4 µM; 360,000 tested, 0.37% active; AID 651800; in the data active = inhibition above about 19%;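 note: recombinant mutant TCR 2C K166C tagged with TAMRA read by polarization; 0% = receptor in buffer alone and 100% = receptor with positive control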
PAD4 FP inh = inhibitors of human PAD4. Q9UM07. recombinant PAD4, RCA probe fluorescence polarization. inhibition, % at 6.36 µM. 330,000 tested, 0.41% active. AID 485272;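 active = percent inhibition above a cutoff equal to the mean of all tested compounds plus 3 SD, cut at about 15% in these data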;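 note: 0% = PAD4 with RCA probe and DMSO and 100% = probe without PAD4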
HTRA1 inhibitor = HTRA1 (human) protease inhibition | AID 504803 | 340,000 tested, 0.5% active | Q92743 | inhibition, % at 5.96 µM | recombinant HTRA1, FP-rhodamine activity-based probe, fluorescence polarization; in the data active = inhibition above about 36%;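 note: 0% = enzyme with DMSO and 100% = wells lacking enzyme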
* = called active by the depositor; . = not tested or not shown. Most compounds without a hit are left out; they make up all but 2.9% or so of the library.

SMILES	PRMT1 inh	SIAE primary	ABHD4 inh	TCR-CD3 inh	PAD4 FP inh	HTRA1 inhibitor
Cc1ccc(NCC(=O)c2ccccc2)cc1Cl	1.4	-0.1	-1.3	2.6	-6.4	1.9
COc1ccc(C(=O)CSc2nnc(-c3n[nH]c4c3CCC4)n2N)cc1OC	-0.8	3.4	1.1	.	.	.
Cc1cc(NS(=O)(=O)c2ccc(Nc3nc(-c4ccc(O)cc4)cs3)cc2)no1	1.5	-2.5	41.8*	12.0	4.5	-1.1
COC(=O)[C@]12C[C@H](CC(=O)NCCC(C)C)C(=O)N(CCC3=CCCCC3)C1=C[C@H](C(C)C)O[C@@H]2C1CC1	4.7	-1.9	3.5	.	.	.
CC(=O)n1cc(N(C(=O)CCl)c2ccc([N+](=O)[O-])cc2)c2ccccc21	4.2	11.9	3.2	4.4	19.5*	-3.1
CC(C)C(=O)NC(c1cccc([N+](=O)[O-])c1)c1c(O)ccc2ccccc12 (stereo not given)	1.9	-1.4	-2.8	-3.0	2.0	-2.0
COc1ccc(N=Nc2ccc(N)nc2N)cc1	0.0	2.5	-2.0	3.4	-3.9	15.2
CSc1sc2ccccc2[n+]1CCCS(=O)(=O)[O-]	23.0*	7.2	5.5	-3.5	-8.3	-7.0
COc1ccc(S[C@]2(C(=O)N3CCOCC3)CC(=O)N(C(=O)/C=C/c3ccccc3)[C@@H]2c2ccc(OC)cc2)cc1	10.6	-0.9	-3.2	.	.	.
COc1ccc(NC(=O)c2ccccc2[N+](=O)[O-])cc1	-0.3	1.9	-8.0	12.3	-3.3	-1.8
Cc1ccc(C(=O)OCC(=O)Nc2ccccc2N2CCOCC2)cc1	-3.2	18.0*	0.6	-1.6	0.0	-6.9
O=C(N=Nc1c(O)[nH]c2ccc([N+](=O)[O-])cc12)c1ccccc1[N+](=O)[O-]	0.5	-2.2	10.7	-5.6	-16.7	2.4
Cc1ccc(Cn2nnc3c2-c2ccccc2S(=O)(=O)N(C)C3)cc1	0.8	2.9	1.6	.	.	.
O=C(CNC(=O)c1ccc(Br)cc1)NCC(=O)OCC(=O)c1ccc([N+](=O)[O-])cc1	23.3*	7.7	5.9	-1.0	-0.4	6.9
O=c1c2cc(N3CCOCC3)ccc2[nH]c(=S)n1Cc1cccc(Cl)c1	-2.8	7.6	7.3	0.3	2.8	4.0
O=c1[nH]c2ccccc2c2oc(CCl)nc12	21.3*	10.2	0.4	-2.7	-1.9	-0.8
COc1ccc(CCNC(=O)CSC(=O)c2ccccc2)cc1OC	22.4*	4.0	-0.9	-1.2	6.5	-1.8
O=C(CSc1nnc(-c2ccc(Cl)cc2)n1Cc1ccco1)c1cccs1	23.4*	-10.2	-3.5	-7.4	-3.7	-12.1
O=C1N=C(c2ccccc2)S/C1=C\c1cccs1	21.5*	7.6	10.9	0.0	3.0	-18.4
Cc1ccc([C@H]2C(C#N)=C(N)Oc3cc(C)oc(=O)c32)o1	21.6*	3.9	12.9	1.0	-1.1	4.8
CCC(C)(C)n1nnnc1C(c1cc2cc(C)ccc2[nH]c1=O)N1CCCc2ccccc21 (stereo not given)	30.1*	-0.6	16.9	-10.8	-3.0	-9.7
Fc1cccc(Cl)c1CSc1nnc2ccccn12	-1.7	-2.1	2.4	-1.6	3.9	4.9
O=C1C=CC2C3C(=O)N(c4ccccc4)C(=O)C3C1N2Cc1ccccc1 (stereo not given)	24.2*	-0.7	-13.4	-1.3	.	0.2
Cc1cc(C(=O)CSc2nc(N)cc(=O)[nH]2)c(C)n1CCc1ccc(F)cc1	2.6	1.4	7.7	3.7	31.8*	-8.9
CCOC(=O)C1=C(C)N(c2ccccc2)C(=O)C1	0.2	-2.4	6.5	4.5	2.0	-1.1
SMILES	PRMT1 inh	SIAE primary	ABHD4 inh	TCR-CD3 inh	PAD4 FP inh	HTRA1 inhibitor
O=C(NC1CCCC1)C1(C(=O)C2CC2)CC(c2ccccc2C(F)(F)F)=NO1 (stereo not given)	-5.1	12.5	-4.8	.	.	.
COc1ccc(NCc2cc3cc(OC)ccc3[nH]c2=O)cc1	21.3*	4.5	18.9	-3.2	-7.5	32.2
COc1cc(NCCCCCCCN)c2ncccc2c1	.	.	.	.	26.8*	20.1
Fc1ccc2cnc(-c3ccccc3F)cc2c1	1.2	1.7	-0.6	3.3	-4.1	-4.0
CCc1cccc(C)c1NC(=O)c1cccc(N(C)C)c1	23.3*	3.5	7.4	-4.0	-5.7	0.9
C/C(=N\NC(=O)c1ccc(Br)cc1)C1C(=O)c2ccccc2C1=O	0.1	0.3	36.0*	27.0*	-1.9	40.0*
CCc1ccc(/C=C/C(=O)NC2=NCCS2)cc1	-2.4	-2.2	-5.6	.	.	.
COC(=O)[C@]12C[C@H](CC(=O)NCc3cccs3)C(=O)N(CCC3=CCCCC3)C1=C[C@H](C1CCCC1)O[C@@H]2C	0.2	-4.4	-3.6	.	.	.
Cc1ccc(S(=O)(=O)c2ccc([N+](=O)[O-])cn2)cc1	34.5*	-3.5	2.5	2.4	6.8	0.1
CCOC(=O)C(N)CSC1CC(=O)N(CCc2ccccc2)C1=O (stereo not given)	21.9*	2.4	4.1	-5.2	-5.8	8.3
COC/C=C/C1=CC2=CC(=O)C(C)(OC(=O)c3cnc4ccccc4n3)C(=O)C2=CN1C(CO)CO (stereo not given)	7.3	3.3	3.0	0.0	-9.4	3.8
COc1ccc(-c2nnn(CC(=O)N3CCN(c4ccc(F)cc4)CC3)n2)cc1	-0.2	-4.0	1.9	5.1	5.8	5.4
Cn1cccc1C(=O)N1CCN(S(=O)(=O)c2ccc(Cl)s2)CC1	-0.6	-2.8	-1.1	.	.	.
O=C1CSC(=S)N1N=Cc1ccc(Cl)s1	24.9*	-43.5	15.4	-22.2	.	11.6
C=CCNc1sc(C(=O)c2cccs2)c(N)c1C#N	-0.5	3.9	10.7	-1.2	-4.4	-6.6
O=C(Nc1ccc2c(c1)OCO2)OC1CCC12CCCCC2 (stereo not given)	-1.1	3.1	-2.9	.	.	.
O=S1(=O)CC2c3ccccc3CCN2CN1CCc1ccccc1 (stereo not given)	-1.0	7.0	0.6	.	.	.
CN(C)C1=NCC(CSC(=N)N)S1 (stereo not given)	24.6*	1.4	1.4	-3.5	2.5	-3.8
CC(COc1cccc(C#N)c1)CN1CCC(C(O)(c2ccccc2)c2ccccc2)CC1 (stereo not given)	-4.1	-0.1	-0.5	.	.	.
c1ccc(CC2CCN(c3nc4ccccc4n4nnnc34)CC2)cc1	1.4	-14.9	3.1	32.6*	0.3	-6.6
Cc1cc(O)c(C=O)c2c1C(=O)Oc1c(CO)c(O)c3c(c1O2)C(O)OC3=O (stereo not given)	.	.	.	.	3.2	41.1*
O=C(CCl)N1N=C(c2ccco2)CC1c1ccco1 (stereo not given)	38.1*	7.6	10.3	0.3	-0.5	-2.5
O=C(O)/C=C/C(=O)Nc1c(F)cccc1F	22.1*	-3.1	-1.3	-7.7	1.3	-1.1
COc1cc(C=Nn2c(-c3cc(-c4ccccc4)n[nH]3)n[nH]c2=S)ccc1OC(C)=O	32.9*	8.6	-0.4	.	.	.
Brc1ccc(CN2CCCc3nc(-c4ccccc4)ccc32)cc1	-1.7	6.5	-4.0	0.7	.	.
COC(=O)[C@]12C[C@H](CC(=O)N3CCC(c4ccccc4)CC3)C(=O)N(Cc3cccc4ccccc34)C1=C[C@H](COCc1ccccc1)O[C@@H]2C	0.5	-0.3	-8.1	.	.	.

Source: PubChem BioAssay (The Scripps Research Institute Molecular Screening Center)
